For 2 proteins, Km results are on record in ChEMBL document CHEMBL1137383, “New efficient substrates for semicarbazide-sensitive amine oxidase/VAP-1 enzyme: analysis by SARs and computational docking” (J Med Chem, 2006).

Substrate in data set [1]: C=CCOC(=O)NCc1cccc(CN)c1
In words: (§1) Binding affinity to human SSAO. A digest of the protocol: (§2)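 Recombinant human VAP-1 (0.1 µg protein/assay), Amplex Red/HRP H2O2 fluorimetry in 0.2 mol/L phosphate pH 7.4, 37 °C, 50 min; semicarbazide-insensitive H2O2 subtracted. Km and Vmax from nonlinear Michaelis-Menten fit across substrate concentrations; means of four independent measurements.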

Substrate in data set [2]: Cc1ccc(CN)cc1F
Described as §1. A digest of the protocol:
as §2

Substrate in data set [3]: NCCCCc1ccccc1
The description is as §1. A digest of the protocol:
as §2

Substrate in data set [4]: NCCCc1ccccc1
Described as §1. A digest of the protocol:
as §2

Substrate in data set [5]: NCCc1ccc(F)cc1
The description is as §1. A digest of the protocol:
as §2

Substrate in data set [6]: NCCc1ccccc1
The data set is described as §1. A digest of the protocol:
as §2

Substrate in data set [7]: NCc1ccc(F)cc1
The description is as §1. A digest of the protocol: as §2

Substrate in data set [8]: NCc1cccc(CNC(=O)CI)c1
The description is as §1. A digest of the protocol:
as §2

Substrate in data set [9]: NCc1cccc(CNC(=O)c2ccccc2)c1
The description is as §1. A digest of the protocol:
as §2

Substrate in data set [10]: NCc1ccccc1
The description is as §1. A digest of the protocol: as §2

Substrate in data set [11]: C=CCOC(=O)NCc1cccc(CN)c1
In words: (§3) Binding affinity to mouse SSAO. A digest of the protocol: (§4)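 Mouse adipose membranes (1 µg protein/assay) assayed by Amplex Red/HRP H2O2 fluorimetry, 0.2 mol/L phosphate pH 7.4, 37 °C, 50 min, semicarbazide-insensitive signal subtracted. Km and Vmax by nonlinear Michaelis-Menten fitting; means of four independent measurements.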

Substrate in data set [12]: Cc1ccc(CN)cc1F
The description is as §3. A digest of the protocol: as §4

Substrate in data set [13]: NCCCCc1ccccc1
The description is as §3. A digest of the protocol: as §4

Substrate in data set [14]: NCCCc1ccccc1
Described as §3. A digest of the protocol: as §4

Substrate in data set [15]: NCCc1ccc(F)cc1
Described as §3. A digest of the protocol:
as §4

Substrate in data set [16]: NCCc1ccccc1
The data set is described as §3. A digest of the protocol:
as §4

Substrate in data set [17]: NCc1ccc(F)cc1
The description is as §3. A digest of the protocol: as §4

Substrate in data set [18]: NCc1cccc(CNC(=O)CI)c1
The data set is described as §3. A digest of the protocol: as §4

Substrate in data set [19]: NCc1cccc(CNC(=O)c2ccccc2)c1
The description is as §3. A digest of the protocol: as §4

Substrate in data set [20]: NCc1ccccc1
The description is as §3. A digest of the protocol:
as §4

B1: Amine oxidase [copper-containing] 3 (Homo sapiens), Q16853 (protein)
chain: MNQKTILVLLILAVITIFALVCVLLVGRGGDGGEPSQLPHCPSVSPSAQPWTHPGQSQLFADLSREELTAVMRFLTQRLGPGLVDAAQARPSDNCVFSVELQLPPKAAALAHLDRGSPPPAREALAIVFFGRQPQPNVSELVVGPLPHPSYMRDVTVERHGGPLPYHRRPVLFQEYLDIDQMIFNRELPQASGLLHHCCFYKHRGRNLVTMTTAPRGLQSGDRATWFGLYYNISGAGFFLHHVGLELLVNHKALDPARWTIQKVFYQGRYYDSLAQLEAQFEAGLVNVVLIPDNGTGGSWSLKSPVPPGPAPPLQFYPQGPRFSVQGSRVASSLWTFSFGLGAFSGPRIFDVRFQGERLVYEISLQEALAIYGGNSPAAMTTRYVDGGFGMGKYTTPLTRGVDCPYLATYVDWHFLLESQAPKTIRDAFCVFEQNQGLPLRRHHSDLYSHYFGGLAETVLVVRSMSTLLNYDYVWDTVFHPSGAIEIRFYATGYISSAFLFGATGKYGNQVSEHTLGTVHTHSAHFKVDLDVAGLENWVWAEDMVFVPMAVPWSPEHQLQRLQVTRKLLEMEEQAAFLVGSATPRYLYLASNHSNKWGHPRGYRIQMLSFAGEPLPQNSSMARGFSWERYQLAVTQRKEEEPSSSSVFNQNDPWAPTVDFSDFINNETIAGKDLVAWVTAGFLHIPHAEDIPNTVTVGNGVGFFLRPYNFFDEDPSFYSADSIYFRGDQDAGACEVNPLACLPQAAACAPDLPAFSHGGFSHN
B1: the Km in data set [1] was 569 µM; in data set [2], 405 µM; in data set [3], 280 µM; in [4] it was 1670 µM; in [5], 1900 µM; in [6], 3720 µM. Also, the Km in data set [7] is 205 µM; in data set [8], 525 µM; in data set [9] it was 630 µM; in data set [10], 224 µM.

B2: Amine oxidase [copper-containing] 3 (Mus musculus), O70423 (protein)
chain: MTQKTTLVLLALAVITIFALVCVLLAGRSGDGGGLSQPLHCPSVLPSVQPRTHPSQSQPFADLSPEELTAVMSFLTKHLGPGLVDAAQARPSDNCVFSVELQLPAKAAALAHLDRGGPPPVREALAIIFFGGQPKPNVSELVVGPLPHPSYMRDVTVERHGGPLPYYRRPVLDREYQDIEEMIFHRELPQASGLLHHCCFYKHQGQNLLTMTTAPRGLQSGDRATWFGLYYNLSGAGFYPHPIGLELLIDHKALDPALWTIQKVFYQGRYYESLTQLEDQFEAGLVNVVLVPNNGTGGSWSLKSSVPPGPAPPLQFHPQGPRFSVQGSQVSSSLWAFSFGLGAFSGPRIFDIRFQGERVAYEISVQEAIALYGGNSPASMSTCYVDGSFGIGKYSTPLIRGVDCPYLATYVDWHFLLESQAPKTLRDAFCVFEQNQGLPLRRHHSDFYSHYFGGVVGTVLVVRSVSTLLNYDYIWDMVFHPNGAIEVKFHATGYISSAFFFGAGEKFGNRVGAHTLGTVHTHSAHFKVDLDVAGLKNWAWAEDMAFVPTIVPWQPEYQMQRLQVTRKLLETEEEAAFPLGGATPRYLYLASNHSNKWGHRRGYRIQILSFAGKPLPQESPIEKAFTWGRYHLAVTQRKEEEPSSSSIFNQNDPWTPTVNFTDFISNETIAGEDLVAWVTAGFLHIPHAEDIPNTVTAGNSVGFFLRPYNFFDEDPSFHSADSIYFREGQDATACEVNPLACLSQTATCAPEIPAFSHGGFAYRDN
In the case of B2, the Km in data set [11] was 11.5 µM; in data set [12] it was 14.8 µM; in [13] it was 11.3 µM; in [14], 27 µM; in data set [15], 88.8 µM; in data set [16], 34.8 µM. Also, the Michaelis-Menten constant (Km) amounted to 15.7 µM in data set [17], 29.8 µM in data set [18], 12.8 µM in data set [19] and 15.4 µM in data set [20].

In general, Km refers to the concentration of substrate that gives half-maximal velocity.
